Source: ChEMBL document CHEMBL1250467, “Design, synthesis, and anticonvulsant activity of new N-Mannich bases derived from spirosuccinimides and spirohydantoins” (Bioorg Med Chem, 2010)
Calls of active or inactive are those of the source. No cut-off for these calls is given here.

Legend:
Rattus norvegicus [1] = assay: Anticonvulsant activity in Sprague-Dawley rat assessed as protection against maximal electroshock-induced seizures at 30 mg/kg po after 2 hrs; format: functional
How it was run: (§1)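 Male Sprague–Dawley rats, four per group, given 30 mg/kg orally as a 0.5% methylcellulose/water suspension. MES protection scored at 0.25, 0.5, 1, 2 and 4 h after dosing, motor impairment checked in parallel; data are the number of the four rats protected.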

Mus musculus [2] = assay: Neurotoxicity in ip dosed CF1 albino mouse assessed as dose required to cause toxicity after 0.5 hrs by rotarod test; format: organism-based; conditions: in vivo
How it was run: (§2)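 Male CF-1 mice; compounds suspended in 0.5% methylcellulose/water and injected ip at 30, 100 and 300 mg/kg. MES, scPTZ (pentylenetetrazole 85 mg/kg sc at the test time) and rotarod neurotoxicity were scored at 0.5 and 4 h. Value is the lowest dose active or toxic in half or more of the animals; signs such as ataxia or tremor were recorded.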

Rattus norvegicus [3] = assay: Toxicity in Sprague-Dawley rat assessed as change in body weight at 600 mg/kg, ip measured after 24 hrs of clonus of one of the fore limbs seizure stage in protected rat; format: organism-based; set-up: dose 600 mg/kg, route intraperitoneal; conditions: in vivo
How it was run: (§3)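 Male Sprague–Dawley rats (150–180 g) received compound ip at 600 mg/kg, then a challenge dose of pilocarpine. Seizure severity graded on the Racine scale; rats were scored as protected or not, and body weight change was taken 24 h after the first stage III seizure.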

Rattus norvegicus [4] = assay: Anticonvulsant activity in Sprague-Dawley rat assessed as protection against maximal electroshock-induced seizures at 30 mg/kg po after 0.5 hrs; format: functional; how it was run: as §1
Rattus norvegicus [5] = assay: Toxicity in Sprague-Dawley rat assessed as change in body weight at 600 mg/kg, ip measured after 24 hrs of clonus of one of the fore limbs seizure stage in non-protected rat; format: organism-based; set-up: dose 600 mg/kg, route intraperitoneal; conditions: in vivo; how it was run: as §3
Mus musculus [6] = assay: Anticonvulsant activity in CF1 albino mouse assessed as protection against subcutaneous pentylenetetrazole-induced seizures at 300 mg/kg, ip after 4 hrs; format: functional, organism-based; set-up: dose 300 mg/kg; how it was run: as §2
Rattus norvegicus [7] = assay: Anticonvulsant activity in Sprague-Dawley rat assessed as protection against subcutaneous pentylenetetrazole-induced seizures at 50 mg/kg po after 4 hrs; format: functional
How it was run: (§4)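 Oral fixed dose of 50 mg/kg in male Sprague–Dawley rats (0.5% methylcellulose/water suspension), four rats per group. Pentylenetetrazole 70 mg/kg given sc at each test time (0.25, 0.5, 1, 2, 4 h); protection from clonic seizures counted per four rats, with motor impairment studied in parallel.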

Rattus norvegicus [8] = assay: Anticonvulsant activity in Sprague-Dawley rat assessed as protection against maximal electroshock-induced seizures at 30 mg/kg po after 1 hr; format: functional; how it was run: as §1
Rattus norvegicus [9] = assay: Anticonvulsant activity in Sprague-Dawley rat assessed as protection against maximal electroshock-induced seizures at 30 mg/kg po after 0.25 hrs; format: functional; how it was run: as §1
Rattus norvegicus [10] = assay: Anticonvulsant activity in Sprague-Dawley rat assessed as protection against subcutaneous pentylenetetrazole-induced seizures at 50 mg/kg po after 1 hr; format: functional; how it was run: as §4
Rattus norvegicus [11] = assay: Anticonvulsant activity in Sprague-Dawley rat assessed as protection against pilocarpine-induced status epilepticus at 600 mg/kg, ip measured after clonus of one of the fore limbs seizure stage; format: functional, organism-based; set-up: dose 600 mg/kg; how it was run: as §3
Mus musculus [12] = assay: Anticonvulsant activity in ip dosed CF1 albino mouse assessed as dose required to protect against maximal electroshock-induced seizures after 0.5 hrs; format: functional; how it was run: as §2
Mus musculus [13] = assay: Neurotoxicity in CF1 albino mouse assessed as myoclonic jerks at 100 mg/kg, ip after 4 hrs by rotarod test; format: toxicity, organism-based; set-up: dose 100 mg/kg, route intraperitoneal; conditions: in vivo; how it was run: as §2
Rattus norvegicus [14] = assay: Anticonvulsant activity in Sprague-Dawley rat assessed as protection against maximal electroshock-induced seizures at 30 mg/kg po after 4 hrs; format: functional; how it was run: as §1
Mus musculus [15] = assay: Anticonvulsant activity in CF1 albino mouse assessed as protection against maximal electroshock-induced seizures at 300 mg/kg, ip after 4 hrs; format: functional, organism-based; set-up: dose 300 mg/kg; how it was run: as §2
Mus musculus [16] = assay: Neurotoxicity in ip dosed CF1 albino mouse assessed as dose required to cause toxicity after 4 hrs by rotarod test; format: organism-based; conditions: in vivo; how it was run: as §2
Rattus norvegicus [17] = assay: Anticonvulsant activity in Sprague-Dawley rat assessed as protection against subcutaneous pentylenetetrazole-induced seizures at 50 mg/kg po after 0.25 hrs; format: functional, organism-based; set-up: dose 50 mg/kg; how it was run: as §4
Rattus norvegicus [18] = assay: Anticonvulsant activity in Sprague-Dawley rat assessed as protection against subcutaneous pentylenetetrazole-induced seizures at 50 mg/kg po after 2 hrs; format: functional; how it was run: as §4
Rattus norvegicus [19] = assay: Anticonvulsant activity in Sprague-Dawley rat assessed as protection against pilocarpine-induced status epilepticus at 600 mg/kg, ip; format: functional, organism-based; set-up: dose 600 mg/kg; how it was run: as §3
Rattus norvegicus [20] = assay: Anticonvulsant activity in Sprague-Dawley rat assessed as protection against subcutaneous pentylenetetrazole-induced seizures at 50 mg/kg po after 0.5 hrs; format: functional; how it was run: as §4
Mus musculus [21] = assay: Anticonvulsant activity in CF1 albino mouse assessed as protection against subcutaneous pentylenetetrazole-induced seizures at 300 mg/kg, ip after 0.5 hrs; format: functional, organism-based; set-up: dose 300 mg/kg; how it was run: as §2
Mus musculus [22] = assay: Neurotoxicity in CF1 albino mouse assessed as mortality at 300 mg/kg, ip after 4 hrs by rotarod test; format: toxicity, organism-based; set-up: dose 300 mg/kg, route intraperitoneal; conditions: in vivo
How it was run: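 Male CF-1 albino mice, groups of eight, were given the compound ip as a suspension in 0.5% methylcellulose/water at 30, 100 and 300 mg/kg. Rotarod testing at 0.5 and 4 h scored inability to keep balance on the rod. The value is the lowest dose causing toxicity in half or more animals, with response comments such as death.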

Mus musculus [23] = assay: Neurotoxicity in CF1 albino mouse at 300 mg/kg, ip after 4 hrs by rotarod test; format: toxicity, organism-based; set-up: dose 300 mg/kg, route intraperitoneal; conditions: in vivo; how it was run: as §2
Mus musculus [24] = assay: Anticonvulsant activity in ip dosed CF1 albino mouse assessed as dose required to protect against maximal electroshock-induced seizures after 4 hrs; format: functional; how it was run: as §2
Mus musculus [25] = assay: Anticonvulsant activity in ip dosed CF1 albino mouse assessed as dose required to protect against subcutaneous pentylenetetrazole-induced seizures after 0.5 hrs; format: functional; how it was run: as §2
[26] = Neurotoxicity in po dosed Sprague-Dawley rat by rotarod test; format: toxicity, organism-based; conditions: in vivo
How it was run: (§5)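 Male Sprague–Dawley rats dosed orally (0.5% methylcellulose/water suspension), groups of eight, tested at the previously estimated time of peak effect. Doses varied until at least three points lay in the 10–90% range of protection (MES, scPTZ) or minimal rotarod neurotoxicity. ED50/TD50 with 95% confidence intervals came from regression; PI = TD50/ED50.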

Rattus norvegicus [27] = assay: Anticonvulsant activity in po dosed Sprague-Dawley rat assessed as protection against maximal electroshock-induced seizures; format: functional; how it was run: as §5
Rattus norvegicus [28] = assay: Anticonvulsant activity in po dosed Sprague-Dawley rat assessed as protection against subcutaneous pentylenetetrazole-induced seizures; format: functional; how it was run: as §5
Rattus norvegicus [29] = assay: Anticonvulsant activity in po dosed Sprague-Dawley rat assessed as time required to peak protection against seizures; format: functional
Mus musculus [30] = assay: Neurotoxicity in CF1 albino mouse assessed as unable to grasp rotarod at 300 mg/kg, ip after 4 hrs by rotarod test; format: toxicity, organism-based; set-up: dose 300 mg/kg, route intraperitoneal; conditions: in vivo; how it was run: as §2

Compound: O=C1CC2(CCc3ccccc3C2)C(=O)N1CN1CCN(c2ccc(F)cc2)CC1 (stereo unspecified)
- Activity (Rattus norvegicus [1]): 25%
- Activity (Mus musculus [2]): 300 mg/kg
- Activity (Rattus norvegicus [3]): Non-toxic
- Activity (Rattus norvegicus [4]): inactive
- Activity (Rattus norvegicus [5]): 20 g
- Activity (Mus musculus [6]): inactive
- Activity (Rattus norvegicus [7]): 25%
- Activity (Rattus norvegicus [8]): inactive
- Activity (Rattus norvegicus [9]): inactive
- Activity (Rattus norvegicus [10]): inactive
- Activity (Rattus norvegicus [11]): inactive
- Activity (Mus musculus [12]): 100 mg/kg
- Activity (Mus musculus [13]): Toxic
- Activity (Rattus norvegicus [14]): 25%
- Activity (Mus musculus [15]): inactive
- Activity (Mus musculus [16]): 300 mg/kg
- Activity (Rattus norvegicus [17]): inactive
- Activity (Rattus norvegicus [18]): 25%
- Activity (Rattus norvegicus [19]): inactive
- Activity (Rattus norvegicus [20]): inactive

Compound: O=C1NC2(CCc3ccccc3C2)C(=O)N1CN1CCN(Cc2ccccc2)CC1 (stereo unspecified)
- Activity (Rattus norvegicus [1]): 50%
- Activity (Mus musculus [21]): inactive
- Activity (Rattus norvegicus [4]): 50%
- Activity (Mus musculus [6]): inactive
- Activity (Rattus norvegicus [8]): 75%
- Activity (Mus musculus [22]): Non-toxic
- Activity (Rattus norvegicus [9]): 25%
- Activity (Mus musculus [12]): 100 mg/kg
- Activity (Mus musculus [23]): Non-toxic
- Activity (Rattus norvegicus [14]): 50%
- Activity (Mus musculus [24]): 100 mg/kg

Compound: O=C1CC2(CCc3ccccc3C2)C(=O)N1CN1CCOCC1 (stereo unspecified)
- Activity (Rattus norvegicus [1]): 25%
- Activity (Rattus norvegicus [4]): 25%
- Activity (Mus musculus [25]): 100 mg/kg
- Activity (Mus musculus [6]): inactive
- Activity (Rattus norvegicus [7]): 25%
- Activity (Rattus norvegicus [8]): 25%
- TD50 [26]: > 500 mg/kg
- Activity (Rattus norvegicus [9]): 50%
- Activity (Rattus norvegicus [10]): 25%
- Activity (Mus musculus [12]): 100 mg/kg
- Activity (Mus musculus [23]): Non-toxic
- Activity (Rattus norvegicus [14]): 50%
- Activity (Rattus norvegicus [17]): inactive
- Activity (Rattus norvegicus [18]): 25%
- ED50 (Rattus norvegicus [27]): > 160 mg/kg
- ED50 (Rattus norvegicus [28]): > 150 mg/kg
- Activity (Mus musculus [24]): 300 mg/kg
- Time (Rattus norvegicus [29]): 0.5 h
- Activity (Mus musculus [30]): Non-toxic
- Activity (Rattus norvegicus [20]): 25%
